ChEMBL document CHEMBL3608245, “Boronic acid-containing aminopyridine- and aminopyrimidinecarboxamide CXCR1/2 antagonists: Optimization of aqueous solubility and oral bioavailability” (Bioorg Med Chem Lett, 2015)
pIC50: −log10 of the molar value. Values after ≈ are worked out from the molar mass of the structure shown. Active and inactive are the calls of the source. The rule behind the calls is not given here.

Legend:
[1] = target: T1, C-X-C chemokine receptor type 2 (Homo sapiens, UniProt P25025); test: Antagonist activity at CXCR2 (unknown origin) transfected in RBL cells assessed as inhibition of IL-8-mediated intracellular calcium release preincubated for 30 mins followed by IL-8 addition by FLUO-4AM-based fluorescent microplate reader analysis; assay type: functional, cell-based
T1 sequence (P25025 whole entry): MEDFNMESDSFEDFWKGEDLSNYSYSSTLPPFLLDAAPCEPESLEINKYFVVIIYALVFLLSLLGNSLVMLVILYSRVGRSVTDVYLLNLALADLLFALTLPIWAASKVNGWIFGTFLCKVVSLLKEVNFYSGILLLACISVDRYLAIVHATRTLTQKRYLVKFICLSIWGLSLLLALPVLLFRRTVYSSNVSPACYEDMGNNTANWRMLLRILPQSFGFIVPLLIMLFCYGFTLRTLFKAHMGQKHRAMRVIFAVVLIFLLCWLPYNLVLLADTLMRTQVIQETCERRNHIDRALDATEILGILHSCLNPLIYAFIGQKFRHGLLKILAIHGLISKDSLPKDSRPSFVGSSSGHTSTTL

[2] = target: T2, C-X-C chemokine receptor type 1 (Homo sapiens, UniProt P25024); test: Antagonist activity at CXCR1 (unknown origin) transfected in RBL cells assessed as inhibition of IL-8-mediated intracellular calcium release preincubated for 30 mins followed by IL-8 addition by FLUO-4AM-based fluorescent microplate reader analysis; assay type: functional, cell-based
T2 sequence (P25024 whole entry): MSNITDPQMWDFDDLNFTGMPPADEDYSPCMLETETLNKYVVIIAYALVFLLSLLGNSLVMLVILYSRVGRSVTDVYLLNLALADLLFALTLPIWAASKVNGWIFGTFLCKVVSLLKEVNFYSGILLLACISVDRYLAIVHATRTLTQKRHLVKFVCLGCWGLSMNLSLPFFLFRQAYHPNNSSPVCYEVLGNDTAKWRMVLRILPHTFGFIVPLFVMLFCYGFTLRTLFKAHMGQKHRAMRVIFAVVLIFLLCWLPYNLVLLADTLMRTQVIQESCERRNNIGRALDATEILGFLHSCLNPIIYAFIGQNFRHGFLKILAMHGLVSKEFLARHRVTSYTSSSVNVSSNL
Method in brief: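 RBL cells stably expressing CXCR1 were preincubated 30 min with compound, then stimulated with IL8. Intracellular calcium release read by FLUO-4AM fluorescence on a microplate reader. IC50 from triplicate experiments, mean ± SE.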

[3] = Metabolic stability in human plasma assessed as compound remaining at 1 uM measured at 4 hrs by LC-MS/MS analysis; assay type: ADME, cell-free; settings: read-out: Stability
Method in brief: (§1)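 Compound at 1 µM was incubated in human plasma at 37°C for up to 24 h. Samples were taken at 0, 1, 4 and 24 h and analysed by LC-MS/MS, with results reported as % remaining.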

[4] = tested on: Plasma; test: Metabolic stability in rat plasma; assay type: ADME, cell-free
[5] = tested on: Rattus norvegicus; test: Antiinflammatory activity in Sprague-Dawley rat ozone model of pulmonary inflammation assessed as reduction in neutrophil influx at 1 mg/kg, iv after 24 hrs by Wright-Giemsa staining assay; assay type: functional, organism-based
Method in brief: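 Sprague-Dawley rats, n = 4 per cohort, received a single iv dose at t = 0 in DMA/PEG400/0.9% saline (40:40:20). Vehicle groups were kept in air (negative) or 1 ppm ozone (positive), and treated groups in ozone, each for 4 h. At 24 h the rats were sacrificed and BALF was collected. Cells were spun down, Wright-Giemsa stained and neutrophils counted.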

[6] = Metabolic stability in human plasma assessed as compound remaining at 1 uM measured at 24 hrs by LC-MS/MS analysis; assay type: ADME, cell-free; settings: read-out: Stability; method in brief: as §1
[7] = Solubility of the compound in 0.1 N HCl; assay type: physicochemical; settings: buffer
[8] = tested on: Rattus norvegicus; test: AUC in rat at 1 mg/kg, po by LC-MS/MS analysis; assay type: ADME, organism-based; settings: in vivo
[9] = Metabolic stability in human plasma assessed as compound remaining at 1 uM measured at 1 hr by LC-MS/MS analysis; assay type: ADME, cell-free; settings: read-out: Stability; method in brief: as §1
[10] = tested on: Rattus norvegicus; test: AUC in rat at 1 mg/kg, iv by LC-MS/MS analysis; assay type: ADME, organism-based; settings: in vivo
Method in brief: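 Rats dosed intravenously at 1 mg/kg in DPS vehicle (dimethylacetamide/PEG400/0.9% saline 40:40:20). Plasma concentrations measured by LC-MS/MS against a calibration curve of test compound spiked in rat plasma, run alongside the samples; AUC given in μmol·hr/L.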

[11] = Oral bioavailability in rat at 1 mg/kg by LC-MS/MS analysis; assay type: ADME, organism-based; settings: in vivo
Method in brief: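 Rats were dosed at 1 mg/kg both intravenously (vehicle dimethylacetamide/PEG400/0.9% saline 40:40:20) and by oral gavage (vehicle 0.1 N HCl or Labrasol, depending on compound). Plasma levels were measured by LC-MS/MS against a calibration curve of compound spiked into rat plasma, run alongside the samples. Oral and IV AUC are reported in μmol·hr/L.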

[12] = target: T3, Interleukin-8 receptors, CXCR1/CXCR2 (Homo sapiens, UniProt P25025+P25024); test: Antagonist activity at CXCR1/CXCR2 in isolated human PMN assessed as inhibition of IL-8-mediated intracellular calcium flux; assay type: functional, cell-based
T3 sequence (P25025 whole entry): T1 sequence (P25025 whole entry)
T3 sequence (P25024 whole entry): T2 sequence (P25024 whole entry)
Method in brief: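 Isolated human neutrophils (PMNs); inhibition of calcium flux with IL8 as agonist; IC50 reported as mean ± SE from triplicate experiments.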

Compound | pIC50 [1] | pIC50 [2] | other results
CN(Cc1ccccc1B(O)O)c1ccc(C(=O)Nc2ccc(F)cc2)cn1 | < 5.30 | < 5.30 | 
CN(Cc1ccc(B(O)O)cc1)c1ccc(C(=O)Nc2ccc(F)cc2)cn1 | 5.96 | 5.85 | 
CN(Cc1ccc(B(O)O)cn1)c1ncc(C(=O)Nc2ccc(F)cc2)cn1 | 6.03 | 5.77 | 
CN(Cc1ccc(B(O)O)cn1)c1ccc(C(=O)Nc2ccc(F)cc2)cn1 | 7.09 | 5.77 | 
NCCN(Cc1ccc(B(O)O)cn1)c1ncc(C(=O)Nc2ccc(F)cc2)cn1 | < 5.30 | < 5.30 | 
O=C(Nc1ccc(F)cc1)c1ccc(NCc2ccccc2B(O)O)nc1 | < 5.30 | < 5.30 | 
O=C(Nc1ccc(F)cc1)c1cnc(NCc2cccc(B(O)O)c2)nc1 | 6.04 | 5.87 | 
CN(Cc1cccc(B(O)O)c1)c1ccc(C(=O)Nc2ccc(F)cc2)cn1 | 6.39 | 5.39 | 
O=C(Nc1ccc(F)cc1)c1ccc(N(Cc2ccc(B(O)O)cn2)Cc2ccco2)nc1 | 7.68 | 8.48 | 
O=C(Nc1ccc(F)cc1)c1ccc(N(Cc2ccc(B(O)O)cn2)CC2CCOCC2)nc1 | 5.64 | < 5.30 | 
CN(Cc1ccccc1B(O)O)c1ncc(C(=O)Nc2ccc(F)cc2)cn1 | < 5.30 | < 5.30 | 
O=C(Nc1ccc(F)cc1)c1ccc(NCc2ccc(B(O)O)cc2)nc1 | 5.66 | 5.37 | 
O=C(Nc1ccc(F)cc1)c1cnc(N(Cc2ccc(B(O)O)cn2)Cc2ccco2)nc1 | 6.18 | 6.35 | 
O=C(Nc1ccc(F)cc1)c1ccc(N(Cc2ccccn2)Cc2ccc(B(O)O)cn2)nc1 | 5.31 | < 5.30 | 
O=C(Nc1ccc(F)cc1)c1ccc(NCc2cccc(B(O)O)c2)nc1 | 6.13 | 6.21 | 
O=C(Nc1ccc(F)cc1)c1cnc(N(Cc2ccccn2)Cc2ccc(B(O)O)cn2)nc1 | 5.37 | 5.69 | 
O=C(Nc1ccc(F)cc1)c1ccc(SCc2cc(OC(F)(F)F)ccc2B(O)O)nc1 |  |  | remaining at 4 h, 1 µM [3]: 34%; Stability [4]: Stable; Activity [5]: Active; remaining at 24 h, 1 µM [6]: 2%; solubility [7]: Insoluble; AUC ([8]; BLD = below limit of detection): BLD; remaining at 1 h, 1 µM [9]: 62%
O=C(Nc1ccc(F)cc1)c1cnc(NCc2ccc(B(O)O)cc2)nc1 | 5.59 | 5.77 | 
O=C(Nc1ccc(F)cc1)c1cnc(N(Cc2ccccc2)Cc2ccc(B(O)O)cn2)nc1 | 8.40 | 8.15 | AUC [10]: 4370 nM·h; bioavailability [11]: 24%; IC50 [12]: 0.185 µM; remaining at 4 h, 1 µM [3]: 71%; Stability [4]: Stable; Activity [5]: Active; remaining at 24 h, 1 µM [6]: 62%; solubility [7]: 0.5 mg/mL (≈ 1090 µM); AUC [8]: 1150 nM·h; remaining at 1 h, 1 µM [9]: 90%
O=C(O)CN(Cc1ccc(B(O)O)cn1)c1ncc(C(=O)Nc2ccc(F)cc2)cn1 | < 5.30 | < 5.30 | 
CN(Cc1ccc(B(O)O)cc1)c1ncc(C(=O)Nc2ccc(F)cc2)cn1 | 6.92 | 6.17 | 
O=C(Nc1ccc(F)cc1)c1ccc(N(Cc2ccccc2)Cc2ccc(B(O)O)cn2)nc1 | 6.53 | 6.49 | 
CN(Cc1cccc(B(O)O)c1)c1ncc(C(=O)Nc2ccc(F)cc2)cn1 | 5.60 | 5.60 | 
